pIC50, pKd: −log10 of the molar value. The source made the active and inactive calls. No cut-off for these calls is given here.
Assays:
[1] = Induction of mitotic cell cycle arrest in potoroo PtK2 cells assessed as accumulation of cells at SubG1 phase at 5 uM treated for 7 hrs, washed followed by 16 hrs incubation by flow cytometry (Rvb= 2%); assay type: functional, Potorous tridactylus
[2] = Induction of mitotic cell cycle arrest in potoroo PtK2 cells assessed as accumulation of cells at G1/G0 phase at 5 uM treated for 7 hrs, washed followed by 48 hrs incubation by flow cytometry (Rvb= 65.8%); assay type: functional, Potorous tridactylus
[3] = test system: PtK2; assay: Induction of micronucleation in potoroo PtK2 cells at 2 uM treated for 7 hrs followed by compound washout measured after 16 hrs by flow cytometry; conditions: Potorous tridactylus
[4] = Displacement of [3H]epothilone B from microtubule assessed as bound radioligand level at 20 uM treated before radioligand addition by competitive binding assay
[5] = Binding affinity to microtubule at 30 uM after 30 mins by HPLC-MS analysis
[6] = Induction of mitotic cell cycle arrest in potoroo PtK2 cells assessed as accumulation of cells at SubG1 phase at 100 nM after 24 hrs by flow cytometry (Rvb= 0.9%); assay type: functional, Potorous tridactylus
[7] = Binding affinity to microtubule
[8] = Cytotoxicity against human 1A9PTX10 cells; assay type: functional, cell-based; conditions: 1A9/ptx-10
[9] = Induction of micronucleation in potoroo PtK2 cells at 5 uM treated for 7 hrs followed by compound washout measured after 16 hrs by flow cytometry; assay type: functional, Potorous tridactylus
[10] = test system: PtK2; assay: Induction of micronucleation in potoroo PtK2 cells at 10 uM after 7 hrs by flow cytometry; conditions: Potorous tridactylus
[11] = Displacement of [3H]discodermolide from microtubule assessed as bound radioligand level at 20 uM treated before radioligand addition by competitive binding assay
[12] = Induction of mitotic cell cycle arrest in potoroo PtK2 cells assessed as accumulation of cells at SubG1 phase at 5 uM after 7 hrs by flow cytometry (Rvb= 2.4%); assay type: functional, Potorous tridactylus
[13] = Induction of mitotic cell cycle arrest in potoroo PtK2 cells assessed as accumulation of cells at G2+M phase at 5 uM treated for 7 hrs, washed followed by 16 hrs incubation by flow cytometry (Rvb= 23%); assay type: functional, Potorous tridactylus
[14] = biological target: Tubulin (Homo sapiens) (UniProt P68371+Q9H4B7+P0DPH7+P68366+Q13509+Q71U36+P04350+Q3ZCM7+P07437+P68363+Q9BQE3+Q6PEY2+Q13885+Q9BVA1+Q9BUF5); assay: Induction of covalent modification of tubulin at Thr220 and Asn228 in human A549 cells by HPLC analysis; assay type: cell-based
Method in brief: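 A549 monolayers exposed 24 h to 1 µM ligand or 0.1% DMSO. Tubulin purified from homogenate supernatant by one-step DEAE ion exchange (0.4 M KCl load, 0.8 M KCl elution) to 90% purity. Tryptic or chymotryptic digests analysed by HPLC-MRM with Q3 at m/z 249.0. Adduct fraction estimated from the areas of modified and unmodified peptide peaks.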

[15] = test system: PtK2; assay: Induction of microtubule bundle formation in potoroo PtK2 cells at 2 uM treated for 7 hrs followed by compound washout measured after 48 hrs by flow cytometry; assay type: cell-based; conditions: Potorous tridactylus
[16] = Induction of mitotic cell cycle arrest in potoroo PtK2 cells assessed as accumulation of cells at G2+M phase at 5 uM treated for 7 hrs, washed followed by 48 hrs incubation by flow cytometry (Rvb= 22.3%); assay type: functional, Potorous tridactylus
[17] = Displacement of [3H]discodermolide from microtubule assessed as bound radioligand level at 20 uM treated after radioligand addition by competitive binding assay
[18] = Induction of mitotic cell cycle arrest in potoroo PtK2 cells assessed as accumulation of cells at G1/G0 phase at 100 nM after 24 hrs by flow cytometry (Rvb= 60.8%); assay type: functional, Potorous tridactylus
[19] = Induction of mitotic cell cycle arrest in potoroo PtK2 cells assessed as accumulation at S phase at 2 uM treated for 7 hrs, washed followed by 48 hrs incubation by flow cytometry (Rvb= 10.7%); assay type: functional, Potorous tridactylus
[20] = Induction of mitotic cell cycle arrest in potoroo PtK2 cells assessed as accumulation at S phase at 2 uM treated for 7 hrs, washed followed by 16 hrs incubation by flow cytometry (Rvb= 16%); assay type: functional, Potorous tridactylus
[21] = Induction of mitotic cell cycle arrest in potoroo PtK2 cells assessed as accumulation at 100 nM after 24 hrs by flow cytometry (Rvb= 26.3%)
[22] = test system: A2780; assay: Induction of mitotic cell cycle arrest in human A2780 cells assessed as accumulation of cells at G2+M phase at 100 nM after 24 hrs by flow cytometry (Rvb= 20%); assay type: functional
[23] = test system: A2780; assay: Cytotoxicity against human A2780 cells; assay type: functional, cell-based
[24] = Induction of mitotic cell cycle arrest in potoroo PtK2 cells assessed as accumulation of cells at G1/G0 phase at 2 uM treated for 7 hrs, washed followed by 16 hrs incubation by flow cytometry (Rvb= 59%); assay type: functional, Potorous tridactylus
[25] = test system: A549; assay: Induction of mitotic cell cycle arrest in human A549 cells assessed as accumulation at S phase at 100 nM after 24 hrs by flow cytometry (Rvb= 16%); assay type: functional
[26] = test system: PtK2; assay: Induction of microtubule bundle formation in potoroo PtK2 cells at 5 uM treated for 7 hrs followed by compound washout measured after 48 hrs by flow cytometry; assay type: cell-based; conditions: Potorous tridactylus
[27] = test system: A549; assay: Cytotoxicity against human A549 cells; assay type: functional, cell-based
[28] = test system: PtK2; assay: Displacement of Flutax-2 from microtubule in potoroo PtK2 cells at 100 uM; conditions: Potorous tridactylus
[29] = Induction of mitotic cell cycle arrest in potoroo PtK2 cells assessed as accumulation at S phase at 5 uM treated for 7 hrs, washed followed by 16 hrs incubation by flow cytometry (Rvb= 16%); assay type: functional, Potorous tridactylus
[30] = Cytotoxicity against human 1A9PTX22 cells; assay type: functional, cell-based; conditions: 1A9/ptx-22
[31] = Induction of mitotic cell cycle arrest in potoroo PtK2 cells assessed as accumulation of cells at G2+M phase at 2 uM after 7 hrs by flow cytometry (Rvb= 22.1%); assay type: functional, Potorous tridactylus
[32] = test system: PtK2; assay: Induction of micronucleation in potoroo PtK2 cells at 5 uM treated for 7 hrs followed by compound washout measured after 48 hrs by flow cytometry; assay type: functional, cell-based; conditions: Potorous tridactylus
[33] = test system: PtK2; assay: Induction of micronucleation in potoroo PtK2 cells at 5 uM treated for 7 hrs followed by compound washout measured after 16 hrs by flow cytometry; conditions: Potorous tridactylus
[34] = Induction of mitotic cell cycle arrest in potoroo PtK2 cells assessed as accumulation of cells at G1/G0 phase at 5 uM treated for 7 hrs, washed followed by 16 hrs incubation by flow cytometry (Rvb= 59%); assay type: functional, Potorous tridactylus
[35] = Displacement of [3H]epothilone B from microtubule assessed as bound radioligand level at 20 uM treated after radioligand addition by competitive binding assay
[36] = Displacement of [3H]paclitaxel from microtubule assessed as bound radioligand level at 20 uM treated after radioligand addition by competitive binding assay

CC1=C[C@H]2[C@@H](O)[C@H](C)[C@@H](O)[C@@H]2[C@H]2[C@@H]3C4=C5O[C@](C)(CC[C@@H](OC4=O)[C@H]5C)[C@@H]3C[C@@H]12 [CYCLOSTREPTIN]
Activity [1]: 3.4%
Activity [2]: 9.4%
Activity [3]: 70%
Activity [4]: 12%
Activity [5]: Active
Activity [6]: 4.6%
pKd [7]: 7.31
pIC50 [8]: 6.62
Activity [9]: 70%
Activity [10]: 4%
Activity [11]: 19%
Activity [12]: 2.3%
Activity [13]: 65.5%
Activity [14]: Active
Activity [15]: Active
Activity [16]: 77.1%
Activity [17]: 96%
Activity [18]: 18.5%
Activity [19]: 10%
Activity [20]: 17%
Activity [21]: 65%
Activity [22]: 61%
pIC50 [23]: 7.36
Activity [24]: 20.5%
Activity [25]: 9%
Activity [26]: Active
pIC50 [27]: 7.34
Activity [28]: Active
Activity [29]: 12.6%
pIC50 [30]: 7.24
Activity [31]: 32%
Activity [32]: Active
Activity [33]: 70%
Activity [34]: 18.5%
Activity [35]: 79%
Activity [36]: 60%

From ChEMBL document CHEMBL1240321, “Cyclostreptin binds covalently to microtubule pores and lumenal taxoid binding sites” (Nat Chem Biol, 2007)
